We go through 21 compounds from ChEMBL document CHEMBL4251640, “Antimalarial naphthoquinones. Synthesis via click chemistry, in vitro activity, docking to PfDHODH and SAR of lapachol-based compounds” (Eur J Med Chem, 2018).

A short description of data set [1]: Selectivity index, CC50 for human HepG2 cells to IC50 for chloroquine-resistant/mefloquine-sensitive Plasmodium falciparum W2 ring stage forms. The data set is classed as toxicity. Conditions: read-out: Ratio CC50/IC50. In a few lines:
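HepG2 cytotoxicity: cells in RPMI 1640 with 5% FBS, trypsinized and plated. Compounds at 0.02% DMSO final, four serial-dilution concentrations, 24 h at 37 °C. MTT added for 90 min, formazan dissolved in DMSO, read at 570 nm. Duplicates. CC50 taken as the concentration killing 50% of cells. SI = CC50/IC50 against W2, with IC50 from the 48 h pLDH assay.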

The test system of another data set is Plasmodium falciparum. As to the kind of experiment: Antimalarial activity against chloroquine-resistant/mefloquine-sensitive Plasmodium falciparum W2 ring stage forms infected in human erythrocytes assessed as reduction in parasite growth after 48 hrs by parasite LDH release assay. The class given is functional, organism-based. Conditions: W2, 48 h. In a few lines:
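Sorbitol-synchronized ring-stage parasites in human erythrocytes (culture kept at 37 °C, candle jar, RPMI with hypoxanthine, HEPES, 10% human plasma) plated at 2% parasitemia, 1% hematocrit with drugs diluted from DMSO stock. Incubated 48 h, frozen -20 °C 24 h, thawed. Lysate given Malstat plus NBT/PES for 1 h at 37 °C in the dark, A570 read. Triplicates. IC50 from sigmoidal dose-response fit versus drug-free controls.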
A general note: LDH leaks from cells whose membrane has failed.

The nature of data set [2]: Cytotoxicity against human HepG2 cells assessed as reduction in cell viability after 24 hrs by MTT assay. The class given is cell-based. A digest of the protocol: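 HepG2 hepatoma cells kept at 37 °C, 5% CO2 in RPMI 1640 with 5% FBS, penicillin and streptomycin; trypsinized and plated in 96-well plates. Samples diluted in medium at 0.02% DMSO final, four serial concentrations; 24 h at 37 °C, then MTT (5 mg/ml in PBS) 90 min, formazan dissolved in DMSO, absorbance 570 nm. Duplicate; CC50 = concentration killing 50% of cells.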

Turning to `CC(C)=CCC1=C(OCc2cn(-c3cccnc3)nn2)C(=O)c2ccccc2C1=O`, the selectivity ratio in data set [1] stood at 198. Besides, in the data set on Plasmodium falciparum, the 50% inhibitory concentration (IC50) was 5.2 µM. In addition, the CC50 at 24 h in data set [2] is 1030 µM.

Turning to `CC(C)=CCC1=C(OCc2cn(Cc3ccccn3)nn2)C(=O)c2ccccc2C1=O`, the selectivity ratio in data set [1] worked out at 75.6. In the data set with Plasmodium falciparum, the half-maximal inhibitory concentration (IC50) was 8.7 µM. Besides, the half-maximal cytotoxic concentration (CC50) at 24 h in data set [2] stood at 658 µM.

With `CC(C)=CCC1=C(OCc2cn(C3C[C@@H](CO)O[C@H]3n3cc(C)c(=O)[nH]c3=O)nn2)C(=O)c2ccccc2C1=O` (stereo partly specified), the selectivity ratio in data set [1] stood at 4.5. For the same compound, the IC50 in the data set on Plasmodium falciparum came to 13.6 µM. Besides, the CC50 at 24 h in data set [2] turned out to be 60.7 µM.

Turning to `O=C1C(O)=C([C@H]2CC[C@H](c3ccc(Cl)cc3)CC2)C(=O)c2ccccc21` [ATOVAQUONE], in data set [1], the selectivity ratio is > 328. Moreover, the IC50 with Plasmodium falciparum turned out to be 0.00122 µM. Moreover, the cytotoxic concentration (CC50) at 24 h in data set [2] is > 40 µM.

Turning to `CC(C)=CCC1=C(OCc2cn(C3CCN(C(=O)OC(C)(C)C)CC3)nn2)C(=O)c2ccccc2C1=O`, the selectivity ratio in data set [1] was 34. Further, the IC50 in the data set with Plasmodium falciparum amounted to 4 µM. The cytotoxic concentration (CC50) at 24 h in data set [2] is 136 µM.

Turning to `CC(C)=CCC1=C(OCc2cn(-c3ccccc3C)nn2)C(=O)c2ccccc2C1=O`, the selectivity ratio in data set [1] was determined as 13.6. In the data set on Plasmodium falciparum, the IC50 lay within 18.8 to 19.4 µM. Besides, the CC50 at 24 h in data set [2] was 256 µM.

Regarding `CC(C)=CCC1=C(OCc2cn(-c3cccc(F)c3)nn2)C(=O)c2ccccc2C1=O`, the selectivity ratio in data set [1] is 31.5. For the same compound, the IC50 in the data set with Plasmodium falciparum was determined as 8.4 µM. The CC50 at 24 h in data set [2] is 265 µM.

For the compound `CC(C)=CCC1=C(OCc2cn(-c3ccc(Cl)cc3)nn2)C(=O)c2ccccc2C1=O`, the selectivity ratio in data set [1] came out at 118. Moreover, the half-inhibitory concentration (IC50) in the data set with Plasmodium falciparum stood at 9.8 µM. Also, the 50% cytotoxic concentration (CC50) at 24 h in data set [2] stood at 1150 µM.

In the case of `COc1cc([N+](=O)[O-])ccc1-n1cc(COC2=C(CC=C(C)C)C(=O)c3ccccc3C2=O)nn1`, the selectivity ratio in data set [1] worked out at 171. Besides, the half-maximal inhibitory concentration (IC50) in the data set with Plasmodium falciparum was 4.1 µM. For the same compound, in data set [2], the CC50 at 24 h is 701 µM.

As to `C#CCOC1=C(CC=C(C)C)C(=O)c2ccccc2C1=O`, the selectivity ratio in data set [1] is 113. The IC50 in the data set on Plasmodium falciparum worked out at 8.2 µM. Also, the CC50 at 24 h in data set [2] was found to be 924 µM.

For the compound `COc1ccc(-n2cc(COC3=C(CC=C(C)C)C(=O)c4ccccc4C3=O)nn2)cc1`, the selectivity ratio in data set [1] stood at 14.1. In the data set on Plasmodium falciparum, the IC50 was found to be 14.2 µM. In data set [2], the CC50 at 24 h came out at 200 µM.

In the case of `CC(C)=CCC1=C(OCc2cn(-c3ccc(C#N)cc3)nn2)C(=O)c2ccccc2C1=O`, the selectivity ratio in data set [1] was 84.2. For the same compound, the IC50 in the data set with Plasmodium falciparum is 8.4 µM. The CC50 at 24 h in data set [2] amounted to 707 µM.

`CC(C)=CCC1=C(OCc2cn(C3CCNCC3)nn2)C(=O)c2ccccc2C1=O`: the selectivity ratio in data set [1] was determined as 124. For the same compound, the 50% inhibitory concentration (IC50) with Plasmodium falciparum stood at 4.6 µM. Besides, in data set [2], the half-maximal cytotoxic concentration (CC50) at 24 h came out at 570 µM.

Turning to `CC(C)=CCC1=C(OCc2cn(-c3ccc(S(N)(=O)=O)cc3)nn2)C(=O)c2ccccc2C1=O`, the selectivity ratio in data set [1] was < 4.6. Further, in the data set on Plasmodium falciparum, the IC50 is > 105 µM. Further, the CC50 at 24 h in data set [2] stood at 483 µM.

Take `COc1ccc(-n2cc(COC3=C(CC=C(C)C)C(=O)c4ccccc4C3=O)nn2)c([N+](=O)[O-])c1`: the selectivity ratio in data set [1] stood at 64.8. In addition, in the data set on Plasmodium falciparum, the IC50 is 8.2 µM. Further, in data set [2], the half-maximal cytotoxic concentration (CC50) at 24 h came to 532 µM.

As to `CC(C)=CCC1=C(OCc2cn(-c3ccccc3)nn2)C(=O)c2ccccc2C1=O`, the selectivity ratio in data set [1] came out at 5.2. In addition, the IC50 in the data set on Plasmodium falciparum amounted to 19.1 µM. Besides, in data set [2], the 50% cytotoxic concentration (CC50) at 24 h turned out to be 100 µM.

As to `CC(C)=CCC1=C(OCc2cn(-c3ccnc4cc(Cl)ccc34)nn2)C(=O)c2ccccc2C1=O`, the selectivity ratio in data set [1] was determined as 129. The half-inhibitory concentration (IC50) in the data set on Plasmodium falciparum amounted to 15.1 µM. Further, the CC50 at 24 h in data set [2] amounted to 1940 µM.

As to `CC(C)=CCC1=C(OCc2cn(-c3ccc([N+](=O)[O-])cc3)nn2)C(=O)c2ccccc2C1=O`, in data set [1], the selectivity ratio was 46.1. Moreover, the IC50 with Plasmodium falciparum was found to be 11.7 µM. Besides, the CC50 at 24 h in data set [2] turned out to be 540 µM.

Turning to `CC(C)=CCC1=C(O)C(=O)c2ccccc2C1=O` [LAPACHOL], the selectivity ratio in data set [1] was > 33.4. Also, in the data set with Plasmodium falciparum, the IC50 stood at 124 µM. The CC50 at 24 h in data set [2] is > 4130 µM.

Consider `CC(C)=CCC1=C(OCc2cn(Cc3ccccc3)nn2)C(=O)c2ccccc2C1=O`, for which the selectivity ratio in data set [1] came to 53. Moreover, the IC50 in the data set with Plasmodium falciparum came to 7.8 µM. In addition, in data set [2], the CC50 at 24 h was 414 µM.

On to `CCN(CC)CCCC(C)Nc1ccnc2cc(Cl)ccc12` (stereo unspecified) [CHLOROQUINE], for which the 50% cytotoxic concentration (CC50) at 24 h in data set [2] came out at 393 µM.

In general, IC50 refers to the concentration that inhibits the measured activity by half. As usually defined, the CC50 is the concentration that lowers cell viability or growth by half.
